Measured values taken from ChEMBL document CHEMBL1250442, “Inhibiting gene expression at transcription start sites in chromosomal DNA with antigene RNAs” (Nat Chem Biol, 2005).

Legend:
T47D [1] = experiment: Inhibition of PR-A mRNA gene expression in human T47D cells at 100 nM by syber green assay; assay type: functional
Procedure, shortened: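 T47D cells plated at 80,000/well without antibiotics two days before Oligofectamine transfection with agRNA duplex (25 or 100 nM final); medium changed at 24 h, harvest day 5 unless stated otherwise. TRIzol total RNA; PR mRNA by real-time PCR with SYBR Green: 50 °C 2 min, 95 °C 10 min, 40 cycles 95 °C 15 s/60 °C 1 min.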

T47D [2] = experiment: Cytotoxicity against human T47D cells assessed as effect on cellular morphology; assay type: cell-based
T47D [3] = experiment: Inhibition of PR-B mRNA gene expression in human T47D cells at 100 nM by syber green assay; assay type: functional
Procedure, shortened: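 T47D cells in RPMI-1640 with 10% FBS, NEAA, insulin, 37 °C, 5% CO2. Plated two days before transfection without antibiotics. Oligofectamine-mediated duplex RNA transfection at 100 nM final, medium changed at 24 h, harvest five days post-transfection. Total RNA extracted with TRIzol. hPR mRNA quantified by SYBR Green qPCR: 50 °C 2 min, 95 °C 10 min, then 40 cycles of 95 °C 15 s / 60 °C 1 min.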

## Cc1cn([C@H]2C[C@H](OP(=O)(O)OC[C@H]3O[C@@H](n4cc(C)c(=O)[nH]c4=O)C[C@@H]3O)[C@@H](COP(=O)(O)O[C@H]3[C@@H](O)[C@H](n4ccc(N)nc4=O)O[C@@H]3COP(=O)(O)O[C@H]3[C@@H](O)[C@H](n4ccc(N)nc4=O)O[C@@H]3COP(=O)(O)O[C@H]3[C@@H](O)[C@H](n4cnc5c(N)ncnc54)O[C@@H]3COP(=O)(O)O[C@H]3[C@@H](O)[C@H](n4ccc(N)nc4=O)O[C@@H]3COP(=O)(O)O[C@H]3[C@@H](O)[C@H](n4cnc5c(N)ncnc54)O[C@@H]3COP(=O)(O)O[C@H]3[C@@H](O)[C@H](n4ccc(N)nc4=O)O[C@@H]3COP(=O)(O)O[C@H]3[C@@H](O)[C@H](n4ccc(N)nc4=O)O[C@@H]3COP(=O)(O)O[C@H]3[C@@H](O)[C@H](n4ccc(=O)[nH]c4=O)O[C@@H]3COP(=O)(O)O[C@H]3[C@@H](O)[C@H](n4cnc5c(=O)[nH]c(N)nc54)O[C@@H]3COP(=O)(O)O[C@H]3[C@@H](O)[C@H](n4cnc5c(N)ncnc54)O[C@@H]3COP(=O)(O)O[C@H]3[C@@H](O)[C@H](n4ccc(N)nc4=O)O[C@@H]3COP(=O)(O)O[C@H]3[C@@H](O)[C@H](n4ccc(N)nc4=O)O[C@@H]3COP(=O)(O)O[C@H]3[C@@H](O)[C@H](n4cnc5c(=O)[nH]c(N)nc54)O[C@@H]3COP(=O)(O)O[C@H]3[C@@H](O)[C@H](n4ccc(N)nc4=O)O[C@@H]3COP(=O)(O)O[C@H]3[C@@H](O)[C@H](n4ccc(=O)[nH]c4=O)O[C@@H]3COP(=O)(O)O[C@H]3[C@@H](O)[C@H](n4ccc(N)nc4=O)O[C@@H]3COP(=O)(O)O[C@H]3[C@@H](O)[C@H](n4ccc(=O)[nH]c4=O)O[C@@H]3COP(=O)(O)O[C@H]3[C@@H](O)[C@H](n4ccc(N)nc4=O)O[C@@H]3COP(=O)(O)O[C@H]3[C@@H](O)[C@H](n4ccc(=O)[nH]c4=O)O[C@@H]3CO)O2)c(=O)[nH]c1=O
T47D [1]
  inhibition at 0.1 µM: < 20%
T47D [2]
  Activity: Non-toxic
T47D [3]
  inhibition at 0.1 µM: < 20%
